Activity calls are given as the source filed them. No cut-off for these calls is given here.
What was measured:
[1] = system: HCT-116; assay: Cytotoxicity against human HCT116 cells assessed as cell viability after 48 hrs by MTT assay; type: functional, cell-based; details: HCT-116, 48 h
Method in brief: (§1)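 HCT116 cells seeded in 24-well plates two days prior, treated 48 h in fresh complete medium (DMSO ≤0.5% v/v; DMSO-only control); MTT 0.5 mg/ml final added for last hour, formazan dissolved in DMSO:ethanol 50:50, A570 minus A690; viability as % of control; IC50 from 2.5–20 range dose-response; mean ± SEM of 4 independent experiments.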

[2] = system: HCT-116; assay: Cytotoxicity against human HCT116 cells assessed as cell viability at 10 uM after 48 hrs by MTT assay relative to control; type: functional; details: HCT-116, 48 h, read-out: Activity; method in brief: as §1
[3] = system: HCT-116; assay: Cytotoxicity against human HCT116 cells assessed as cell viability at 15 uM after 48 hrs by MTT assay relative to control; type: functional; details: HCT-116, 48 h, read-out: Activity; method in brief: as §1
[4] = system: HCT-116; assay: Cell cycle arrest in human HCT116 cells assessed as accumulation at S and G2/M phase at 15 uM after 48 hrs by flow cytometry analysis; type: functional, cell-based
Method in brief: (§2)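 HCT116 cells (RPMI 1640, 6% FBS, 37 °C, 5% CO2) seeded two days ahead, exposed 48 h; floating plus attached cells collected by trypsinization, fixed in 70% ethanol at 4 °C 15 min, stained with PI/RNase A at 37 °C 15 min; ≥40 000 single cells counted by flow cytometry; phases fitted by Watson Pragmatic model; 3 independent experiments.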

[5] = system: HCT-116; assay: Induction of morphological changes in human HCT116 cells assessed as floating cells at 15 to 100 uM after 48 hrs by microscopic analysis; type: functional, cell-based
[6] = system: HCT-116; assay: Induction of apoptosis in human HCT116 cells assessed as cleavage of PARP1 at 10 to 15 uM after 48 hrs by Western blot analysis; type: functional, cell-based
Method in brief: (§3)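 Cells seeded two days before 48 h exposure; floating and attached cells harvested, lysed in ice-cold RIPA with PMSF, phosphatase and protease inhibitors; 20 µg protein by SDS-PAGE, PVDF transfer, milk blocking, primary antibody (p53 DO-1, p27 C-19, PARP-1 F-2) overnight, HRP secondary, chemiluminescence; band intensity quantified, β-actin loading control.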

[7] = system: HCT-116; assay: Cell cycle arrest in human HCT116 cells assessed as accumulation at sub-G1 phase at 10 to 15 uM after 48 hrs by flow cytometry analysis; type: functional, cell-based; method in brief: as §2
[8] = system: HCT-116; assay: Induction of apoptosis in human HCT116 cells assessed as nuclear condensation after 48 hrs by fluorescence microscopic analysis; type: functional, cell-based
Method in brief: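 After 48 h exposure, floating and attached cells harvested, fixed in 4% paraformaldehyde 15 min at room temperature, cytospun onto polylysine slides, Hoechst-stained; apoptotic fraction = condensed nuclei over total nuclei, >500 cells per slide counted by fluorescence microscopy; mean ± SEM of ≥3 independent experiments.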

[9] = system: HCT-116; assay: Cell cycle arrest in human HCT116 cells assessed as accumulation at S and G2/M phase at 10 to 15 uM after 48 hrs by flow cytometry analysis; type: functional, cell-based; method in brief: as §2
[10] = system: HCT-116; assay: Cell cycle arrest in human HCT116 cells assessed as accumulation at S and G2/M phase at IC50 after 48 hrs by flow cytometry analysis; type: functional, cell-based; method in brief: as §2
[11] = system: HCT-116; assay: Cytotoxicity against human HCT116 cells assessed as cell viability at 30 uM after 48 hrs by MTT assay relative to control; type: functional; details: HCT-116, 48 h, read-out: Activity
Method in brief: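 HCT116 cells grown in RPMI 1640 with 6% FBS, 0.1 mM sodium pyruvate and 10 mM HEPES at 37 °C in 5% CO2, seeded at 70 000 cells/mL two days before treatment. Exposure 48 h in fresh complete medium, DMSO ≤0.5% (v/v), DMSO-only controls. MTT (0.5 mg/ml final) added for the last hour, formazan dissolved in DMSO:ethanol 50:50, A570 minus A690. Viability given as % of control; mean ± SEM of 4 independent experiments; Student's t-test.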

[12] = system: HCT-116; assay: Induction of apoptosis in human HCT116 cells assessed as cleavage of PARP1 at 5 to 10 uM after 48 hrs by Western blot analysis; type: functional, cell-based; method in brief: as §3
[13] = system: HCT-116; assay: Cell cycle arrest in human HCT116 cells assessed as accumulation at sub-G1 phase at 5 to 10 uM after 48 hrs by flow cytometry analysis; type: functional, cell-based; method in brief: as §2
[14] = system: HCT-116; assay: Cell cycle arrest in human HCT116 cells assessed as accumulation at S and G2/M phase at 5 to 10 uM after 48 hrs by flow cytometry analysis; type: functional, cell-based; method in brief: as §2
[15] = system: HCT-116; assay: Induction of morphological changes in human HCT116 cells assessed as floating cells at 10 to 100 uM after 48 hrs by microscopic analysis; type: functional, cell-based
[16] = system: HCT-116; assay: Cell cycle arrest in human HCT116 cells assessed as increase of p27 expression at 5 to 10 uM after 48 hrs by Western blot analysis; type: functional, cell-based; method in brief: as §3
[17] = system: HCT-116; assay: Cell cycle arrest in human HCT116 cells assessed as increase of p53 expression at 5 to 10 uM after 48 hrs by Western blot analysis; type: functional, cell-based; method in brief: as §3

Structure (SMILES): O=c1c(O)c(-c2ccc(Cl)cc2)oc2ccccc12
- IC50 [1]: 6.8 µM
- viability at 10 µM [2]: 40.8%
- viability at 15 µM [3]: 38%

Structure (SMILES): COc1ccc(-c2oc3ccccc3c(=O)c2O)cc1OC [3-HYDROXY-3',4'-DIMETHOXYFLAVONE]
- viability at 15 µM [3]: 78.1%

Structure (SMILES): O=C(/C=C/c1ccc(C(F)(F)F)cc1)c1ccccc1O
- Activity [4]: inactive
- Activity [5]: Active
- viability at 15 µM [3]: 85.1%

Structure (SMILES): O=C(/C=C/c1ccc(Br)cc1)c1ccccc1O
- IC50 [1]: 19.1 µM
- viability at 10 µM [2]: 85.5%
- viability at 15 µM [3]: 68.4%

Structure (SMILES): COc1ccc(-c2oc3ccccc3c(=O)c2O)cc1
- viability at 15 µM [3]: 96%

Structure (SMILES): O=c1c(O)c(-c2cccc(Cl)c2)oc2ccccc12
- IC50 [1]: 8.1 µM
- viability at 10 µM [2]: 43.8%
- viability at 15 µM [3]: 32.9%

Structure (SMILES): Cc1ccc(-c2oc3ccccc3c(=O)c2O)cc1
- viability at 15 µM [3]: 59.3%

Structure (SMILES): COc1cc(OC)c(/C=C/C(=O)c2ccccc2O)c(OC)c1
- viability at 15 µM [3]: 91.1%

Structure (SMILES): COc1cc(/C=C/C(=O)c2ccccc2O)cc(OC)c1OC
- viability at 15 µM [3]: 83.7%

Structure (SMILES): O=c1c(O)c(-c2ccc(F)cc2)oc2ccccc12
- IC50 [1]: 14.4 µM
- viability at 10 µM [2]: 61.1%
- viability at 15 µM [3]: 49.2%

Structure (SMILES): O=C(/C=C/c1cccc(Cl)c1)c1ccccc1O
- IC50 [1]: 13.2 µM
- viability at 10 µM [2]: 75.8%
- viability at 15 µM [3]: 37.5%

Structure (SMILES): COc1ccccc1-c1oc2ccccc2c(=O)c1O
- viability at 15 µM [3]: 89.1%

Structure (SMILES): O=C(/C=C/c1cccc(F)c1)c1ccccc1O
- IC50 [1]: 14.5 µM
- viability at 10 µM [2]: 90.2%
- viability at 15 µM [3]: 45.3%

Structure (SMILES): Cc1cccc(-c2oc3ccccc3c(=O)c2O)c1
- viability at 15 µM [3]: 38.7%

Structure (SMILES): COc1cccc(/C=C/C(=O)c2ccccc2O)c1O
- viability at 15 µM [3]: 84.7%

Structure (SMILES): O=C(/C=C/c1cccc(Br)c1)c1ccccc1O
- IC50 [1]: 10.9 µM
- Activity [6]: Active
- Activity [7]: Active
- viability at 10 µM [2]: 48.4%
- Activity [5]: Active
- Activity [8]: Dose-dependent effect
- viability at 15 µM [3]: 29.6%
- Activity [9]: Active
- Activity [10]: Active

Structure (SMILES): O=C(/C=C/c1ccc(Cl)cc1)c1ccccc1O
- IC50 [1]: 20.9 µM
- viability at 10 µM [2]: 84.8%
- viability at 15 µM [3]: 69.1%

Structure (SMILES): O=C(/C=C/c1ccc(F)cc1)c1ccccc1O
- IC50 [1]: 20.5 µM
- viability at 10 µM [2]: 85.2%
- viability at 15 µM [3]: 74.9%

Structure (SMILES): Cc1ccc(/C=C/C(=O)c2ccccc2O)cc1
- viability at 15 µM [3]: 89.1%

Structure (SMILES): O=c1c(O)c(-c2ccccc2)oc2ccccc12 [FLAVONOL]
- viability at 15 µM [3]: 64.6%

Structure (SMILES): O=c1c(O)c(-c2ccc(O)c(O)c2)oc2cc(O)cc(O)c12 [QUERCETIN]
- viability at 30 µM [11]: 59.7%

Structure (SMILES): O=c1c(O)c(-c2cccc(F)c2)oc2ccccc12
- IC50 [1]: 13 µM
- viability at 10 µM [2]: 60.9%
- viability at 15 µM [3]: 45.9%

Structure (SMILES): COc1cc(-c2oc3ccccc3c(=O)c2O)cc(OC)c1OC
- viability at 15 µM [3]: 70%

Structure (SMILES): O=C(/C=C/c1ccccc1)c1ccccc1O [2'-HYDROXYCHALCONE]
- viability at 15 µM [3]: 91.7%

Structure (SMILES): COc1ccc(OC)c(-c2oc3ccccc3c(=O)c2O)c1
- viability at 15 µM [3]: 76.6%

Structure (SMILES): O=c1c(O)c(-c2ccc(Br)cc2)oc2ccccc12
- Activity [12]: Active
- IC50 [1]: 4.6 µM
- Activity [13]: Active
- viability at 10 µM [2]: 32.8%
- Activity [14]: Active
- Activity [8]: Dose-dependent effect
- Activity [15]: Active
- Activity [16]: Active
- viability at 15 µM [3]: 29.2%
- Activity [17]: Active
- Activity [10]: Active

Structure (SMILES): COc1ccc(/C=C/C(=O)c2ccccc2O)cc1
- viability at 15 µM [3]: 89.1%

Structure (SMILES): COc1cccc(/C=C/C(=O)c2ccccc2O)c1
- viability at 15 µM [3]: 89.6%

Structure (SMILES): Cc1cccc(/C=C/C(=O)c2ccccc2O)c1
- viability at 15 µM [3]: 85.9%

Structure (SMILES): O=c1c(O)c(-c2cccc(Br)c2)oc2ccccc12
- IC50 [1]: 7.5 µM
- viability at 10 µM [2]: 37.6%
- viability at 15 µM [3]: 29.2%

Structure (SMILES): COc1cccc(-c2oc3ccccc3c(=O)c2O)c1
- viability at 15 µM [3]: 39.5%

— ChEMBL document CHEMBL2401708, “Superior anticancer activity of halogenated chalcones and flavonols over the natural flavonol quercetin” (Eur J Med Chem, 2013)
